Data taken from ChEMBL document CHEMBL4190374, “Structure-Function Evaluation of Imidazopyridine Derivatives Selective for δ-Subunit-Containing γ-Aminobutyric Acid Type A (GABAA) Receptors” (J Med Chem, 2018).

Key:
[1] = biological target: Gamma-aminobutyric acid receptor subunit alpha-4/beta-3/gamma-2 (Rattus norvegicus, UniProt P18508+P28471+P63079); test: Displacement of [3H]EBOB from rat GABA-A receptor alpha4beta3gamma2 expressed in HEK293 cell membranes after 90 mins by liquid scintillation counting analysis
Chain of Gamma-aminobutyric acid receptor subunit alpha-4/beta-3/gamma-2 (P18508 whole entry): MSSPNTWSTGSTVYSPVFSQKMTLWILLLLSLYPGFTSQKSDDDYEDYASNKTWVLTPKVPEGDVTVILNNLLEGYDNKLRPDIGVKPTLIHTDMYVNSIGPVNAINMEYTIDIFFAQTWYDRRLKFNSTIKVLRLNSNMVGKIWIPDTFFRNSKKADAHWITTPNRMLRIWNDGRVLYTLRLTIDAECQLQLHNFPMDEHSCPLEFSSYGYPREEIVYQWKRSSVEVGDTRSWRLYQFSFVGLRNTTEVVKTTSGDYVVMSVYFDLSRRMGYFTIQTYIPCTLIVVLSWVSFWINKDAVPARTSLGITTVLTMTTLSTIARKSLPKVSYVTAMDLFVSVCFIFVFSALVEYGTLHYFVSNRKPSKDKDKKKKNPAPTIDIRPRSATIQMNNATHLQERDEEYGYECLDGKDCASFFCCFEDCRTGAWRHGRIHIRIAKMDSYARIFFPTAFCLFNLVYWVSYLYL
Chain of Gamma-aminobutyric acid receptor subunit alpha-4/beta-3/gamma-2 (P28471 whole entry): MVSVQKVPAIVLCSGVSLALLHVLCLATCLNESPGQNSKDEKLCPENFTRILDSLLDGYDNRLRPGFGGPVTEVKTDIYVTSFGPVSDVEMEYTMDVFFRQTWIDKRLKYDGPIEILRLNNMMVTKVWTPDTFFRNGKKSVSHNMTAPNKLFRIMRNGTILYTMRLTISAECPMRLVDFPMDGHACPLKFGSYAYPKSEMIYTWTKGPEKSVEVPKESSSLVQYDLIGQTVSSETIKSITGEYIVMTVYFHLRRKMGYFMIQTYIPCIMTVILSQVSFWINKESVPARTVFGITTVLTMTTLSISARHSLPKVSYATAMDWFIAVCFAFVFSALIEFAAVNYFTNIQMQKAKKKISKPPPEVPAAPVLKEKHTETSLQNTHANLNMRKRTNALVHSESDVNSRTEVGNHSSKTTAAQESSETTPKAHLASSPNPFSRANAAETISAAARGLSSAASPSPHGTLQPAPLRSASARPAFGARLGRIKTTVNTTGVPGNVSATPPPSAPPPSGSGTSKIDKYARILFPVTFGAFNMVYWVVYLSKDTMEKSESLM
Chain of Gamma-aminobutyric acid receptor subunit alpha-4/beta-3/gamma-2 (P63079 whole entry): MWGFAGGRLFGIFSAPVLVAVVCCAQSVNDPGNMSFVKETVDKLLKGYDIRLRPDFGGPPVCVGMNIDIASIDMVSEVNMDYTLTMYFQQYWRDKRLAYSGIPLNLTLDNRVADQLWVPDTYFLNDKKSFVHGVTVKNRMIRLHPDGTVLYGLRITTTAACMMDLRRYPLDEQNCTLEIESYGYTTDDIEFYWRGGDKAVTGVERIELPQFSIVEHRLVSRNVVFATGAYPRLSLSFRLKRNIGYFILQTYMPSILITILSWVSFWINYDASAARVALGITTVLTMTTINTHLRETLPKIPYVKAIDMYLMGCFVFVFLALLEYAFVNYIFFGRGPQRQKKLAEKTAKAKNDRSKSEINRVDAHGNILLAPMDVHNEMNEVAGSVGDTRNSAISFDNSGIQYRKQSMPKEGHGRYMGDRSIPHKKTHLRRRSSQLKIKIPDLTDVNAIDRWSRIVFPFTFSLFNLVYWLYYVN
In short: (§1)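 Crude membranes from HEK 293 cells transiently Ca-phosphate-transfected with rat subunit cDNAs, harvested at 48 h. Membranes (150-200 µg protein) incubated with 3 nM [3H]EBOB in 50 mM Tris/citrate pH 7.3 plus 0.2 M NaCl. Compound up to 10 µM, final DMSO 0.1%, no GABA, 90 min at 21 °C. Bound radioligand collected by GF/C filtration and counted by scintillation.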

[2] = biological target: T1, Gamma-aminobutyric acid receptor subunit alpha-1/beta-3/gamma-2 (Rattus norvegicus) (UniProt P18508+P62813+P63079); test: Displacement of [3H]EBOB from rat GABA-A receptor alpha1beta3gamma2 expressed in HEK293 cell membranes at 10 uM after 90 mins by liquid scintillation counting analysis relative to control; in short: as §1
[3] = biological target: Gamma-aminobutyric acid receptor subunit alpha-1/beta-3/delta (Rattus norvegicus) (UniProt P18506+P62813+P63079); test: Displacement of [3H]EBOB from rat GABA-A receptor alpha1beta3delta expressed in HEK293 cell membranes at 10 uM after 90 mins by liquid scintillation counting analysis relative to control; in short: as §1
[4] = biological target: Gamma-aminobutyric acid receptor subunit alpha-4/beta-3 (Rattus norvegicus) (UniProt P28471+P63079); test: Displacement of [3H]EBOB from rat GABA-A receptor alpha4beta3 expressed in HEK293 cell membranes up to 10 uM after 90 mins by liquid scintillation counting analysis relative to control; in short: as §1
[5] = biological target: Gamma-aminobutyric acid receptor subunit alpha-6/beta-2 (Rattus norvegicus) (UniProt P30191+P63138); test: Displacement of [3H]EBOB from rat GABA-A receptor alpha6beta2 expressed in HEK293 cell membranes up to 10 uM after 90 mins by liquid scintillation counting analysis relative to control; in short: as §1
[6] = biological target: Gamma-aminobutyric acid receptor subunit alpha-6/beta-2/delta (Rattus norvegicus) (UniProt P18506+P30191+P63138); test: Displacement of [3H]EBOB from rat GABA-A receptor alpha6beta2delta expressed in HEK293 cell membranes up to 10 uM after 90 mins by liquid scintillation counting analysis relative to control; in short: as §1
Rattus norvegicus [7] = species on record: Rattus norvegicus; test: Selectivity ratio of IC50 for rat GABA-A receptor alpha4beta3gamma2 expressed in HEK293 cells to IC50 for rat GABA-A receptor alpha4beta3delta expressed in HEK293 cells; format: cell-based
Rattus norvegicus [8] = species on record: Rattus norvegicus; test: Selectivity ratio of IC50 for rat GABA-A receptor alpha4beta3 expressed in HEK293 cells to IC50 for rat GABA-A receptor alpha4beta3delta expressed in HEK293 cells; format: cell-based
[9] = biological target: T2, Gamma-aminobutyric acid receptor subunit alpha-6/beta-3 (Rattus norvegicus, UniProt P30191+P63079); test: Modulation of rat […] GABA-A receptor alpha6beta3 expressed in HEK293 cells in presence of GABA by patch-clamp assay; format: cell-based
T2 sequence (P30191 whole entry): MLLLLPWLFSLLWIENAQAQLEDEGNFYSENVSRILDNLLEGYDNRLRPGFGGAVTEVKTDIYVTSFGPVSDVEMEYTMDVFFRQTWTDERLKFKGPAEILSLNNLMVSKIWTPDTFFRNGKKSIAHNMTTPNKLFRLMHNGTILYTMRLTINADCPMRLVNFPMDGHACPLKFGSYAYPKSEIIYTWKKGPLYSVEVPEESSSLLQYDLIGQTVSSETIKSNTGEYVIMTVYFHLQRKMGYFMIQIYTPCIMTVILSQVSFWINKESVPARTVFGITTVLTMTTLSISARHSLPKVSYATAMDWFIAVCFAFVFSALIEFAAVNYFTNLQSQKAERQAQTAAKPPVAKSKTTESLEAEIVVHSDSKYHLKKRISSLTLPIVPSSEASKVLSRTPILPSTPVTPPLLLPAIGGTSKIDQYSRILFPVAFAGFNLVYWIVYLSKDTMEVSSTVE
T2 sequence (P63079 whole entry): as the sequence (P63079 whole entry) above
In short: (§2)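 Rat GABA-A subunits were transiently co-transfected with eGFP into HEK293 cells on coverslips. Fluorescent cells were recorded by whole-cell patch clamp 48 h later; bath pH 7.4, KCl/KOH pipette pH 7.2. Compound was applied at increasing concentrations up to 10 µM with the receptor-specific GABA EC20. Peak currents were fitted logistically for EC50, Hill and % modulation, as mean ± S.E.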

[10] = biological target: Gamma-aminobutyric acid receptor subunit alpha-6/beta-3/gamma-2 (Rattus norvegicus, UniProt P18508+P30191+P63079); test: Modulation of rat […] GABA-A receptor alpha6beta3gamma2 expressed in HEK293 cells in presence of GABA by patch-clamp assay; format: cell-based; in short: as §2
Chain of Gamma-aminobutyric acid receptor subunit alpha-6/beta-3/gamma-2 (P18508 whole entry): as the sequence (P18508 whole entry) above
Chain of Gamma-aminobutyric acid receptor subunit alpha-6/beta-3/gamma-2 (P30191 whole entry): as the sequence (P30191 whole entry) above
Chain of Gamma-aminobutyric acid receptor subunit alpha-6/beta-3/gamma-2 (P63079 whole entry): as the sequence (P63079 whole entry) above

[11] = biological target: Gamma-aminobutyric acid receptor subunit alpha-1/beta-3 (Rattus norvegicus) (UniProt P62813+P63079); test: Modulation of rat […] GABA-A receptor alpha1beta3 expressed in HEK293 cells up to 10 uM in presence of GABA by patch-clamp assay relative to control; format: cell-based
In short: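 Whole-cell patch clamp on eGFP-co-transfected HEK 293 cells expressing rat subunits, recorded 48 h post-transfection. KCl/KOH-based pipette solution, pH 7.2. Rising compound concentrations up to 10 µM co-applied with the receptor-specific GABA EC20. Peak currents fitted to a logistic function giving EC50, Hill coefficient and % modulation, mean ± S.E. of n experiments.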

[12] = biological target: T3, Gamma-aminobutyric acid receptor subunit alpha-6/beta-3 (Rattus norvegicus) (UniProt P30191+P63079); test: Modulation of rat […] GABA-A receptor alpha6beta3 expressed in HEK293 cells up to 10 uM in presence of GABA by patch-clamp assay relative to control; format: cell-based; in short: as §2
[13] = biological target: Gamma-aminobutyric acid receptor subunit alpha-6/beta-3/gamma-2 (Rattus norvegicus) (UniProt P18508+P30191+P63079); test: Modulation of rat […] GABA-A receptor alpha6beta3gamma2 expressed in HEK293 cells up to 10 uM in presence of GABA by patch-clamp assay relative to control; format: cell-based; in short: as §2
[14] = biological target: T1, Gamma-aminobutyric acid receptor subunit alpha-1/beta-3/gamma-2 (Rattus norvegicus); test: Agonist activity at rat […] GABA-A receptor alpha1beta3gamma2 expressed in HEK293 cells assessed as ratio of I0 to GABA Imax at 10 uM in absence of GABA by patch-clamp assay; format: cell-based
In short: (§3)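 Whole-cell patch clamp on single fluorescent HEK 293 cells 48 h after transient co-transfection with rat subunit cDNAs plus eGFP. Extracellular solution 135 mM NaCl, 5.3 mM KCl, 2 mM CaCl2, 2 mM MgSO4, 10 mM HEPES pH 7.4, perfused 3 mL/min. Compound at 10 µM without GABA. Current expressed relative to 1 mM GABA at the same receptor (I0/Imax GABA), mean ± S.D. of n experiments.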

[15] = biological target: Gamma-aminobutyric acid receptor subunit alpha-4/beta-3/delta (Rattus norvegicus) (UniProt P18506+P28471+P63079); test: Agonist activity at rat […] GABA-A receptor alpha4beta3delta expressed in HEK293 cells assessed as ratio of I0 to GABA Imax at 10 uM in absence of GABA by patch-clamp assay; format: cell-based; in short: as §3
[16] = biological target: T4, Gamma-aminobutyric acid receptor subunit alpha-6/beta-3/delta (Rattus norvegicus) (UniProt P18506+P30191+P63079); test: Agonist activity at rat […] GABA-A receptor alpha6beta3delta expressed in HEK293 cells assessed as ratio of I0 to GABA Imax at 10 uM in absence of GABA by patch-clamp assay; format: cell-based; in short: as §3
[17] = biological target: T3, Gamma-aminobutyric acid receptor subunit alpha-6/beta-3 (Rattus norvegicus); test: (§4) Displacement of [3H]EBOB from rat GABA-A receptor alpha6beta3 expressed in HEK293 cell membranes after 90 mins in presence of GABA by liquid scintillation counting analysis
[18] = biological target: T2, Gamma-aminobutyric acid receptor subunit alpha-6/beta-3; test: as §4
[19] = biological target: T4, Gamma-aminobutyric acid receptor subunit alpha-6/beta-3/delta (Rattus norvegicus); test: (§5) Displacement of [3H]EBOB from rat GABA-A receptor alpha6beta3delta expressed in HEK293 cell membranes after 90 mins in presence of GABA by liquid scintillation counting analysis
[20] = biological target: Gamma-aminobutyric acid receptor subunit alpha-6/beta-3/delta (Rattus norvegicus, UniProt P18506+P30191+P63079); test: as §5
Chain of Gamma-aminobutyric acid receptor subunit alpha-6/beta-3/delta (P18506 whole entry): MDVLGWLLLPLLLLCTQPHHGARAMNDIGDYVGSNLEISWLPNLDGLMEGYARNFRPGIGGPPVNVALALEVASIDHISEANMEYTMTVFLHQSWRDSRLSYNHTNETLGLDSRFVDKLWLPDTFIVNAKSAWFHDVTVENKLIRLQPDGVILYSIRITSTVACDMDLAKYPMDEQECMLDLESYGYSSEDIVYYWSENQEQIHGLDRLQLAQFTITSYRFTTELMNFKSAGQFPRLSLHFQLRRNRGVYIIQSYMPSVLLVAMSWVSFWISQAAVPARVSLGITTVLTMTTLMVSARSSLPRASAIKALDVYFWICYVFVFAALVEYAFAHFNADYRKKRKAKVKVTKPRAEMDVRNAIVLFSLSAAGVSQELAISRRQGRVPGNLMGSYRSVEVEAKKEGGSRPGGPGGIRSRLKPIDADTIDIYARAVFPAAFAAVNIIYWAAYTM
Chain of Gamma-aminobutyric acid receptor subunit alpha-6/beta-3/delta (P30191 whole entry): as the sequence (P30191 whole entry) above
Chain of Gamma-aminobutyric acid receptor subunit alpha-6/beta-3/delta (P63079 whole entry): as the sequence (P63079 whole entry) above

O=C(Nc1c(-c2cccs2)nc2c(Br)cc(Br)cn12)c1ccc(Cl)cc1
IC50 [1]: 3290 nM | Imax [2]: 13% | Imax [3]: 18% | Imax [4]: 80% | Imax [5]: 93% | Imax [6]: 82% | Ratio IC50 (Rattus norvegicus [7]): 7 | Ratio IC50 (Rattus norvegicus [8]): 4 | EC50 [9]: 170 nM | EC50 [10]: 870 nM | Activity [11]: 35% | Activity [12]: 1140% | Activity [13]: 157% | Ratio [14]: 0.058 | Ratio [15]: 1.61 | Ratio [16]: 1.04 | Imax [17]: 96% | IC50 [18]: 960 nM | Imax [19]: 88% | IC50 [20]: 370 nM
